Source: ChEMBL document CHEMBL2021842, “COMPARE analysis of the toxicity of an iminoquinone derivative of the imidazo[5,4-f]benzimidazoles with NAD(P)H:quinone oxidoreductase 1 (NQO1) activity and computational docking of quinones as NQO1 substrates” (Bioorg Med Chem, 2012)

How the values were obtained:
Format in all cases: functional
Settings in all cases: read-out: Activity
[1] = tested on: HT-29; experiment: Growth inhibition of human HT-29 cells assessed as cell growth at 10 uM relative to untreated control
Summary of the method: (§1)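 NCI DTP 60-cell-line screen, first stage: a single 10 µM dose of compound given to the human tumour panel. Result reported as percent growth relative to control, on a mean growth graph.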

[2] = Growth inhibition of human […] cells assessed as cell growth at 10 uM relative to untreated control
Summary of the method: (§2)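 First stage of the NCI DTP 60 human tumour cell-line screen. Cells were exposed to a single dose of 10 µM. Output is reported as growth % relative to control.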

[3] = tested on: SK-MEL-5; experiment: Growth inhibition of human SK-MEL-5 cells assessed as cell growth at 10 uM relative to untreated control; summary of the method: as §2
[4] = tested on: UACC-62; experiment: Growth inhibition of human UACC62 cells assessed as cell growth at 10 uM relative to untreated control
Summary of the method: (§3)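 This is the first stage of the NCI DTP 60-human-tumour-cell-line screen, covering nine tissue types. Cells receive a single dose of the test compound, and the output is reported as mean growth %.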

[5] = tested on: NCI-H522; experiment: Growth inhibition of human NCI-H522 cells assessed as cell growth at 10 uM relative to untreated control; summary of the method: as §2
[6] = tested on: KM12; experiment: Growth inhibition of human KM12 cells assessed as cell growth at 10 uM relative to untreated control; summary of the method: as §1
[7] = tested on: HOP-92; experiment: Growth inhibition of human HOP92 cells assessed as cell growth at 10 uM relative to untreated control; summary of the method: as §1
[8] = tested on: SK-OV-3; experiment: Growth inhibition of human SKOV3 cells assessed as cell growth at 10 uM relative to untreated control; summary of the method: as §2
[9] = tested on: ACHN; experiment: Growth inhibition of human ACHN cells assessed as cell growth at 10 uM relative to untreated control; summary of the method: as §1
[10] = tested on: MOLT-4; experiment: Growth inhibition of human MOLT4 cells assessed as cell growth at 10 uM relative to untreated control; summary of the method: as §2
[11] = tested on: RXF 393; experiment: Growth inhibition of human RXF393 cells assessed as cell growth at 10 uM relative to untreated control; summary of the method: as §2
[12] = tested on: HCC 2998; experiment: Growth inhibition of human HCC2998 cells assessed as cell growth at 10 uM relative to untreated control; summary of the method: as §1
[13] = tested on: SW-620; experiment: Growth inhibition of human SW620 cells assessed as cell growth at 10 uM relative to untreated control; summary of the method: as §3
[14] = tested on: NCI-H23; experiment: Growth inhibition of human NCI-H23 cells assessed as cell growth at 10 uM relative to untreated control; summary of the method: as §2
[15] = tested on: HL-60(TB); experiment: Growth inhibition of human HL-60(TB) cells assessed as cell growth at 10 uM relative to untreated control
Summary of the method: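 NCI DTP NCI-60 screen, first stage: a single dose applied to 60 human tumour cell lines from nine tissue types. Output is reported as growth %.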

[16] = tested on: 786-0; experiment: Growth inhibition of human 786-0 cells assessed as cell growth at 10 uM relative to untreated control; summary of the method: as §1
[17] = tested on: CCRF-CEM; experiment: Growth inhibition of human CCRF-CEM cells assessed as cell growth at 10 uM relative to untreated control; summary of the method: as §1
[18] = tested on: OVCAR-3; experiment: Growth inhibition of human OVCAR3 cells assessed as cell growth at 10 uM relative to untreated control; summary of the method: as §2
[19] = tested on: NCI-H226; experiment: Growth inhibition of human NCI-H226 cells assessed as cell growth at 10 uM relative to untreated control; summary of the method: as §2
[20] = Growth inhibition of human Hs 578T cells assessed as cell growth at 10 uM relative to untreated control; summary of the method: as §1
[21] = tested on: SNB-75; experiment: Growth inhibition of human SNB75 cells assessed as cell growth at 10 uM relative to untreated control; summary of the method: as §3
[22] = tested on: OVCAR-5; experiment: Growth inhibition of human OVCAR5 cells assessed as cell growth at 10 uM relative to untreated control; summary of the method: as §2
[23] = tested on: SF-539; experiment: Growth inhibition of human SF539 cells assessed as cell growth at 10 uM relative to untreated control; summary of the method: as §2
[24] = tested on: HOP-62; experiment: Growth inhibition of human HOP62 cells assessed as cell growth at 10 uM relative to untreated control; summary of the method: as §1
[25] = tested on: HCT-15; experiment: Growth inhibition of human HCT15 cells assessed as cell growth at 10 uM relative to untreated control; summary of the method: as §1
[26] = tested on: SK-MEL-28; experiment: Growth inhibition of human SK-MEL-28 cells assessed as cell growth at 10 uM relative to untreated control; summary of the method: as §2
[27] = tested on: K562; experiment: Growth inhibition of human K562 cells assessed as cell growth at 10 uM relative to untreated control; summary of the method: as §1
[28] = tested on: SK-MEL-2; experiment: Growth inhibition of human SK-MEL-2 cells assessed as cell growth at 10 uM relative to untreated control; summary of the method: as §2
[29] = tested on: T47D; experiment: Growth inhibition of human T47D cells assessed as cell growth at 10 uM relative to untreated control; summary of the method: as §3
[30] = tested on: EKVX; experiment: Growth inhibition of human EKVX cells assessed as cell growth at 10 uM relative to untreated control; summary of the method: as §1
[31] = tested on: M14; experiment: Growth inhibition of human M14 cells assessed as cell growth at 10 uM relative to untreated control; summary of the method: as §1
[32] = tested on: NCI-H322M; experiment: Growth inhibition of human NCI-H322M cells assessed as cell growth at 10 uM relative to untreated control; summary of the method: as §2
[33] = tested on: A498; experiment: Growth inhibition of human A498 cells assessed as cell growth at 10 uM relative to untreated control; summary of the method: as §1
[34] = tested on: NCI-H460; experiment: Growth inhibition of human NCI-H460 cells assessed as cell growth at 10 uM relative to untreated control; summary of the method: as §2
[35] = tested on: LOX IMVI; experiment: Growth inhibition of human LOXIMVI cells assessed as cell growth at 10 uM relative to untreated control; summary of the method: as §1
[36] = tested on: MDA-MB-231; experiment: Growth inhibition of human MDA-MB-231 cells assessed as cell growth at 10 uM relative to untreated control; summary of the method: as §2
[37] = tested on: CAKI-1; experiment: Growth inhibition of human Caki1 cells assessed as cell growth at 10 uM relative to untreated control; summary of the method: as §1
[38] = tested on: MDA-MB-468; experiment: Growth inhibition of human MDA-MB-468 cells assessed as cell growth at 10 uM relative to untreated control; summary of the method: as §2
[39] = tested on: TK-10; experiment: Growth inhibition of human TK10 cells assessed as cell growth at 10 uM relative to untreated control; summary of the method: as §3
[40] = tested on: PC-3; experiment: Growth inhibition of human PC3 cells assessed as cell growth at 10 uM relative to untreated control; summary of the method: as §2
[41] = tested on: UO-31; experiment: Growth inhibition of human UO31 cells assessed as cell growth at 10 uM relative to untreated control; summary of the method: as §3
[42] = tested on: SR; experiment: Growth inhibition of human SR cells assessed as cell growth at 10 uM relative to untreated control; summary of the method: as §3
[43] = tested on: NCI/ADR-RES; experiment: Growth inhibition of human NCI/ADR-RES cells assessed as cell growth at 10 uM relative to untreated control; summary of the method: as §2
[44] = tested on: HCT-116; experiment: Growth inhibition of human HCT116 cells assessed as cell growth at 10 uM relative to untreated control; summary of the method: as §1
[45] = tested on: MCF7; experiment: Growth inhibition of human MCF7 cells assessed as cell growth at 10 uM relative to untreated control; summary of the method: as §2
[46] = tested on: DU-145; experiment: Growth inhibition of human DU145 cells assessed as cell growth at 10 uM relative to untreated control; summary of the method: as §1
[47] = tested on: SNB-19; experiment: Growth inhibition of human SNB19 cells assessed as cell growth at 10 uM relative to untreated control; summary of the method: as §3
[48] = tested on: SN12C; experiment: Growth inhibition of human SN12C cells assessed as cell growth at 10 uM relative to untreated control; summary of the method: as §3
[49] = tested on: SF-295; experiment: Growth inhibition of human SF295 cells assessed as cell growth at 10 uM relative to untreated control; summary of the method: as §2
[50] = tested on: SF-268; experiment: Growth inhibition of human SF268 cells assessed as cell growth at 10 uM relative to untreated control; summary of the method: as §2
[51] = tested on: MDA-MB-435; experiment: Growth inhibition of human MDA-MB-435 cells assessed as cell growth at 10 uM relative to untreated control; summary of the method: as §2
[52] = tested on: Malme-3M; experiment: Growth inhibition of human MALME-3M cells assessed as cell growth at 10 uM relative to untreated control; summary of the method: as §1
[53] = tested on: BT-549; experiment: Growth inhibition of human BT549 cells assessed as cell growth at 10 uM relative to untreated control; summary of the method: as §1
[54] = tested on: IGROV-1; experiment: Growth inhibition of human IGROV1 cells assessed as cell growth at 10 uM relative to untreated control; summary of the method: as §1

Work on N=C1c2nc3n(c2C(=O)c2nc4n(c21)CCCCC4)CCCCC3 yielded a growth at 10 µM [1] of 106%, a growth at 10 µM [2] of 99.1% and a growth at 10 µM [3] of 88.7%. The growth at 10 µM [4] was 110%, the growth at 10 µM [5] was 90.9% and the growth at 10 µM [6] was 106%. It also gave a growth at 10 µM [7] of 126%, a growth at 10 µM [8] of 107% and a growth at 10 µM [9] of 105%. For the same compound, the growth at 10 µM [10] was 93.7%, the growth at 10 µM [11] was 102% and the growth at 10 µM [12] was 112%. For the same compound, the growth at 10 µM [13] was 105%, the growth at 10 µM [14] was 97.3% and the growth at 10 µM [15] was 103%. It also gave a growth at 10 µM [16] of 120%, a growth at 10 µM [17] of 104% and a growth at 10 µM [18] of 111%. The growth at 10 µM [19] was 98.2%, the growth at 10 µM [20] was 112% and the growth at 10 µM [21] was 105%. The growth at 10 µM [22] was 123%, the growth at 10 µM [23] was 105% and the growth at 10 µM [24] was 122%. For the same compound, the growth at 10 µM [25] was 109%, the growth at 10 µM [26] was 118% and the growth at 10 µM [27] was 102%. For the same compound, the growth at 10 µM [28] was 118%, the growth at 10 µM [29] was 116% and the growth at 10 µM [30] was 103%. The growth at 10 µM [31] was 108%, the growth at 10 µM [32] was 110% and the growth at 10 µM [33] was 91.6%. The growth at 10 µM [34] was 92.6%, the growth at 10 µM [35] was 92% and the growth at 10 µM [36] was 117%. For the same compound, the growth at 10 µM [37] was 95.1%, the growth at 10 µM [38] was 99.8% and the growth at 10 µM [39] was 142%. The growth at 10 µM [40] was 113%, the growth at 10 µM [41] was 83.7% and the growth at 10 µM [42] was 91.8%. For the same compound, the growth at 10 µM [43] was 110%, the growth at 10 µM [44] was 107% and the growth at 10 µM [45] was 94.5%. For the same compound, the growth at 10 µM [46] was 113%, the growth at 10 µM [47] was 113% and the growth at 10 µM [48] was 106%. The growth at 10 µM [49] was 93.8%, the growth at 10 µM [50] was 108% and the growth at 10 µM [51] was 111%. The growth at 10 µM [52] was 103%, the growth at 10 µM [53] was 110% and the growth at 10 µM [54] was 130%.
